These results are taken from article PMC7906590 (ACS Omega, 2021).

pIC50: −log10 of the molar value.

Series [1] deals with adenosine A2A (hADORA2A) receptor (Homo sapiens, UniProt P29274). The series is described as follows: cAMP ELISA in NECA/ADA-stimulated hADORA2A-HEK293 cells. The format is cell-based.
The nature of series [2]: Photostability of solution, HPLC purity after 1 h of light exposure. The series is classed as physicochemical. The note with it: 1 h light exposure. The procedure, abridged: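 Test compound dissolved in acetonitrile–potassium dihydrogen phosphate solution. A reference solution was kept in the dark, and a second sample was exposed to light for 1 h. Purity of each was determined by HPLC with DAD detection.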

adenosine A2A (hADORA2A) receptor, sequence (P29274 whole entry): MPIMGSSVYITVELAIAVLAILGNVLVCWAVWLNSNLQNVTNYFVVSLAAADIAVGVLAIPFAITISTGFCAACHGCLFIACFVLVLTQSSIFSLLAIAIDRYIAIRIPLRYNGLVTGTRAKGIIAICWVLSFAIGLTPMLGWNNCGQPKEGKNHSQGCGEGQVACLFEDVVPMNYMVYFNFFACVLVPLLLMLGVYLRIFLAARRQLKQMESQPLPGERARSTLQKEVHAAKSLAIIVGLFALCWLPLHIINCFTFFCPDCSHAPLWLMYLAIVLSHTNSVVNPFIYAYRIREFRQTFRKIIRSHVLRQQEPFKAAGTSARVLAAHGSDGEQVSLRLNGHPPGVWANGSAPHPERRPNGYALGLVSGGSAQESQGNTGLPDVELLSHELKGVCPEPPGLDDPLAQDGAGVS

The pIC50 is the IC50 on a negative log10 scale, so that one unit is a factor of ten. In series [1], `Nc1ncnc2[nH]c(/C=C/c3ccccc3)nc12` [II-1-1, (E) -8-styryl-9H-purine-6-amine] gave a pIC50 of less than 3.38.
Turning to `CCn1c(=O)c2c(nc(/C=C/c3ccc(OC)c(OC)c3)n2C)n(CC)c1=O` [Istradefylline, istradefylline], in series [2], the “isomerization after 1 h of light exposure” value is listed as “about 1/3”.
